Data from ChEMBL document CHEMBL3804764, “Synthesis and biological characterization of 3-(imidazol-1-ylmethyl)piperidine sulfonamides as aromatase inhibitors” (Bioorg Med Chem Lett, 2016).

Target: T1, Aromatase (Homo sapiens, UniProt P11511)
T1 sequence (P11511 whole entry): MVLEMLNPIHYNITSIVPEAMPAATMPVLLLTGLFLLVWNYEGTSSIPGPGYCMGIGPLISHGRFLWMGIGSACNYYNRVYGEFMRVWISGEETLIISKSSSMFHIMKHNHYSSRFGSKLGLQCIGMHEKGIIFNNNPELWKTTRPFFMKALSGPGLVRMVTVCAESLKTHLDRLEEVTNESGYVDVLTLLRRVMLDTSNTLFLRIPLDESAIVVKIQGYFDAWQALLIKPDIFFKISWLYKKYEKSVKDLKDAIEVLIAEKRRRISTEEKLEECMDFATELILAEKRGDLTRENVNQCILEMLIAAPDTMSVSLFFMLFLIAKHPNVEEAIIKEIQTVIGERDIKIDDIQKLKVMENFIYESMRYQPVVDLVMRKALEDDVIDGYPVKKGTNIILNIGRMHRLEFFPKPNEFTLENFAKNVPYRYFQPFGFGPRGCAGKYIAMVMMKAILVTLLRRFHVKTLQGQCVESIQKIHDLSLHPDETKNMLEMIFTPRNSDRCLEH
Test: Inhibition of recombinant human aromatase using 7-methoxy-4-trifluoromethyl coumarin as substrate measured at […] conditions by fluorescence analysis
Method in brief: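 Semiautomated high-throughput fluorometric screen with recombinant human aromatase and 7-methoxy-4-trifluoromethyl coumarin (MFC) substrate. Inhibition read as reduced fluorescence from MFC conversion. Blank values subtracted from sample wells to give net signal. Activity normalized to no-inhibitor wells. Duplicate assays. Racemic compounds tested.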

Row | Compound | IC50
1 | O=C(O)c1cc(S(=O)(=O)N2CCCC(Cn3ccnc3)C2)ccc1O (configuration not stated) | 0.339 µM
2 | O=[N+]([O-])c1ccc(S(=O)(=O)N2CCCC(Cn3ccnc3)C2)cc1C(F)(F)F (configuration not stated) | 0.016 µM
3 | O=S(=O)(c1ccc(F)cc1)N1CCCC(Cn2ccnc2)C1 (configuration not stated) | 0.051 µM
4 | O=S(=O)(c1ccc2c(c1)OCCO2)N1CCCC(Cn2ccnc2)C1 (configuration not stated) | 0.013 µM
5 | O=S(=O)(c1ccc(F)c(Cl)c1)N1CCCC(Cn2ccnc2)C1 (configuration not stated) | 0.014 µM
6 | O=S(=O)(c1ccc(OC2CCCC2)c(F)c1)N1CCCC(Cn2ccnc2)C1 (configuration not stated) | 0.022 µM
7 | CS(=O)(=O)c1ccc(S(=O)(=O)N2CCCC(Cn3ccnc3)C2)cc1 (configuration not stated) | 0.048 µM
8 | O=S(=O)(c1ccc(OC2CCCC2)cc1)N1CCCC(Cn2ccnc2)C1 (configuration not stated) | 0.014 µM
9 | O=S(=O)(c1ccc2nsnc2c1)N1CCCC(Cn2ccnc2)C1 (configuration not stated) | 0.007 µM
10 | N#Cc1ccc(S(=O)(=O)N2CCCC(Cn3ccnc3)C2)cc1 (configuration not stated) | 0.036 µM
11 | COc1c(C)cc(S(=O)(=O)N2CCCC(Cn3ccnc3)C2)cc1C (configuration not stated) | 0.021 µM
12 | O=S(=O)(c1cccc2nsnc12)N1CCCC(Cn2ccnc2)C1 (configuration not stated) | 0.054 µM
13 | O=S(=O)(c1ccc(F)c(F)c1)N1CCCC(Cn2ccnc2)C1 (configuration not stated) | 0.043 µM
14 | O=[N+]([O-])c1cccc(Cl)c1Oc1cccc(S(=O)(=O)N2CCCC(Cn3ccnc3)C2)c1 (configuration not stated) | 0.009 µM

Continued, values first:

Row | IC50 | Compound
15 | 0.009 µM | COc1ccc(S(=O)(=O)N2CCCC(Cn3ccnc3)C2)cc1C(C)(C)C (configuration not stated)
16 | 0.129 µM | COc1cc([N+](=O)[O-])ccc1S(=O)(=O)N1CCCC(Cn2ccnc2)C1 (configuration not stated)
17 | 0.053 µM | COC(=O)c1ccccc1S(=O)(=O)N1CCCC(Cn2ccnc2)C1 (configuration not stated)
18 | 0.042 µM | COc1ccc(S(=O)(=O)N2CCCC(Cn3ccnc3)C2)cc1OC (configuration not stated)
19 | 0.014 µM | COc1ccc(S(=O)(=O)N2CCCC(Cn3ccnc3)C2)cc1F (configuration not stated)
20 | 0.024 µM | Cc1cc(S(=O)(=O)N2CCCC(Cn3ccnc3)C2)ccc1F (configuration not stated)
21 | 0.045 µM | COc1c(C)cc(S(=O)(=O)N2CCCC(Cn3ccnc3)C2)c(C)c1C (configuration not stated)
22 | 0.131 µM | COc1ccc(S(=O)(=O)N2CCCC(Cn3ccnc3)C2)c(OC)c1 (configuration not stated)
23 | 0.006 µM | COc1ccc(S(=O)(=O)N2CCCC(Cn3ccnc3)C2)cc1Br (configuration not stated)
24 | 0.059 µM | COc1ccc(S(=O)(=O)N2CCCC(Cn3ccnc3)C2)c(C)c1C (configuration not stated)
25 | 0.046 µM | O=S(=O)(c1ccc(F)c(F)c1F)N1CCCC(Cn2ccnc2)C1 (configuration not stated)
26 | 0.048 µM | Cc1cc(F)ccc1S(=O)(=O)N1CCCC(Cn2ccnc2)C1 (configuration not stated)
27 | 0.079 µM | N#Cc1ccc(S(=O)(=O)N2CCCC(Cn3ccnc3)C2)c(Cl)c1 (configuration not stated)
